This is an account of results in paper PMC11909909 (BMC Pharmacology & Toxicology, 2025).

SMILES strings stand for the structures.

A short description of data set [1]: Pharmacokinetics after a single 150 mg oral dose, fasting or postprandial. Type of data set: in vivo, healthy Chinese subjects. In outline:
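Healthy volunteers, 50 per fasting or fed trial, in a randomized two-sequence (TRTR/RTRT), four-period, fully replicated crossover with a 7-day washout. Each dose was one 150 mg capsule with 240 mL warm boiled water, given fed after a ~950 kcal high-fat meal. 18 venous samples per period to 48 h in precooled EDTA-K2 tubes, spun 1700g 10 min 4 °C, plasma stored ≤−60 °C. Total-dabigatran range 1.000–300.0 ng/mL; parameters per subject.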

In data set [2] the test system is coagulation parameters (PT, PTA, APTT, TT). Description: Coagulation parameters. Conditions: for PT / TT / APTT / PTA: mean ± SD. Type of data set: in vivo, healthy Chinese subjects.

In the case of `[H]/N=C(/N)c1ccc(NCc2nc3cc(C(=O)N(CCC(=O)O)c4ccccn4)ccc3n2C)cc1` [dabigatran], the Tmax in data set [1] (after a high-fat meal, median, both formulations) turned out to be 4 h; in data set [1] (human, plasma, oral, 150 mg), 2.5 h.

On to `CCCCCCOC(=O)N=C(N)c1ccc(NCc2nc3cc(C(=O)N(CCC(=O)OCC)c4ccccn4)ccc3n2C)cc1` [dabigatran etexilate], for which the “change of TT values after administration” value in data set [2] (both fasting and postprandial) is recorded as “increased more significantly”. Also, the PT worked out at 13.07 ± 0.488 s in data set [2] (fasting, fourth periodicity, n = 48, screening 13.01 ± 0.490); 12.89 ± 0.475 s in data set [2] (fasting, second periodicity, n = 50, screening 13.01 ± 0.490); 12.82 ± 0.479 s in data set [2] (postprandial, fourth periodicity, n = 50, screening 12.62 ± 0.570); 13.14 ± 0.504 s in data set [2] (postprandial, second periodicity, n = 50, screening 12.62 ± 0.570). The TT is listed as 20.73 ± 2.099 s in data set [2] (fasting, fourth periodicity, n = 48, screening 17.71 ± 0.880); 19.58 ± 1.976 s in data set [2] (fasting, second periodicity, n = 50, screening 17.71 ± 0.880); 21.30 ± 2.537 s in data set [2] (postprandial, fourth periodicity, n = 50, screening 17.63 ± 0.940); 20.78 ± 2.490 s in data set [2] (postprandial, second periodicity, n = 50, screening 17.63 ± 0.940). The APTT worked out at 36.61 ± 3.352 s in data set [2] (fasting, fourth periodicity, n = 48, screening 36.22 ± 3.090); 36.71 ± 3.947 s in data set [2] (fasting, second periodicity, n = 50, screening 36.22 ± 3.090); 36.22 ± 2.746 s in data set [2] (postprandial, fourth periodicity, n = 50, screening 36.25 ± 2.860); 36.06 ± 2.660 s in data set [2] (postprandial, second periodicity, n = 50, screening 36.25 ± 2.860). In addition, the PTA in data set [2] (fasting, fourth periodicity, n = 48, screening 101.7 ± 7.960) came to 101.2 ± 8.167%; in data set [2] (fasting, second periodicity, n = 50, screening 101.7 ± 7.960) it was 104.4 ± 8.741%; in data set [2] (postprandial, fourth periodicity, n = 50, screening 108.9 ± 10.58) it was 105.5 ± 8.808%; in data set [2] (postprandial, second periodicity, n = 50, screening 108.9 ± 10.58) it was 100.2 ± 8.297%.
